These results are taken from article PMC8791284 (SLAS discovery : advancing life sciences R & D, 2021).

In experiment [1] the test system is KRAS^G12D-expressing MEFs. The experiment in a line: ATP-based cell viability assay. The arrangement: species or system mouse. The following applies: Suppl. Fig. S3. The method in brief: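 KRAS^G12D- and HRAS^WT-expressing mouse embryonic fibroblasts are dispensed onto plates pre-spotted with test compound from 10 mM stocks. Test compound is used at 5 μM final for the primary screen, or as serial dilutions for dose–response. After 72 h, CellTiter-Glo reagent is added, incubated 15 min, and luminescence is read. Each plate is checked by Z' factor and carries a reference HSP-90 inhibitor dose–response.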

In experiment [2] the test system is CDK9 (Ser2-RNA polymerase II phosphorylation). The experiment in a line: Western blot of phospho-Ser2 RNA polymerase II in KRAS^G12D MEFs. Format: cell-based, mouse. The following applies: 6 h, 0.1, 1 and 10 μM. On the technique in general: A western blot detects proteins with antibodies after separation by electrophoresis.
The test system of experiment [3] is BRAF^V600E-expressing MEFs. In words: Cell proliferation assay, BRAF^V600E MEFs. Format: cell-based, mouse. The following applies: versus other MEF panel lines, Fig. 1E.

The structures appear in SMILES notation.

In the case of `CC(C)(C)c1cnc(CSc2cnc(NC(=O)C3CCNCC3)s2)o1` [SNS032], the “sensitivity of KRAS^G12D MEFs versus HRAS^WT MEFs in cell viability assay” value in experiment [1] was “more sensitive”. In experiment [2], the “phosphorylation level of Ser2-RNA polymerase II” value was “diminished the Ser2 phosphorylation level in a dose-dependent manner”.

Consider `CC(C)(C)c1nc(-c2cccc(NS(=O)(=O)c3c(F)cccc3F)c2F)c(-c2ccnc(N)n2)s1` [dabrafenib], for which the “specific activity against BRAF^V600E-expressing MEFs” value in experiment [3] is given as “showed specific activity”.

As to `CCCS(=O)(=O)Nc1ccc(F)c(C(=O)c2c[nH]c3ncc(-c4ccc(Cl)cc4)cc23)c1F` [vemurafenib], the “specific activity against BRAF^V600E-expressing MEFs” value in experiment [3] is reported as “showed specific activity”.
